According to ChEMBL document CHEMBL3425497, “Discovery of (R)-1-(3-((2-chloro-4-(((2-hydroxy-2-(8-hydroxy-2-oxo-1,2-dihydroquinolin-5-yl)ethyl)amino)methyl)-5-methoxyphenyl)amino)-3-oxopropyl)piperidin-4-yl [1,1'-biphenyl]-2-ylcarbamate (TD-5959, GSK961081, batefenterol): first-in-class dual pharmacology multivalent muscarinic antagonist and …” (J Med Chem, 2015):

Assays:
[1] = Clearance in male Sprague-Dawley rat at 0.25 mg/kg, iv; type: ADME, organism-based; design: dose 0.25 mg/kg, route intravenous; conditions: in vivo
[2] = target: Voltage-gated inwardly rectifying potassium channel KCNH2 (Homo sapiens, UniProt Q12809); test: Inhibition of human ERG channel up to 150 nM
Cavia porcellus [3] = organism: Cavia porcellus; test: Agonist activity at beta2 adrenergic receptor in guinea pig isolated trachea assessed as smooth muscle relaxation
Cavia porcellus [4] = organism: Cavia porcellus; test: Antisialagogue activity in guinea pig assessed as inhibition of pilocarpine-induced sialagogue response at 100 ug/ml, inhalation after 1.5 hrs; type: functional
How it was run: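 Guinea pigs were pretreated with test compound by inhalation. At 1.5 h post-dose they were challenged with pilocarpine. The sialagogue (salivation) response was recorded as % inhibition.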

[5] = Volume of distribution at steady state in male Sprague-Dawley rat at 0.25 mg/kg, iv; type: ADME, organism-based; design: dose 0.25 mg/kg, route intravenous; conditions: in vivo, read-out: Vdss
Cavia porcellus [6] = organism: Cavia porcellus; test: Combined muscarinic antagonist and beta2 agonist activity in guinea pig isolated trachea assessed as smooth muscle relaxation
[7] = target: T1, Muscarinic acetylcholine receptor M3 (Homo sapiens, UniProt P20309); test: Binding affinity to human muscarinic M3 receptor assessed as dissociation half life
How it was run: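 Kinetic radioligand dissociation study at the human M3 receptor, reported as dissociation half-life in minutes.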
Target sequence in this assay (P20309 whole entry, looked up): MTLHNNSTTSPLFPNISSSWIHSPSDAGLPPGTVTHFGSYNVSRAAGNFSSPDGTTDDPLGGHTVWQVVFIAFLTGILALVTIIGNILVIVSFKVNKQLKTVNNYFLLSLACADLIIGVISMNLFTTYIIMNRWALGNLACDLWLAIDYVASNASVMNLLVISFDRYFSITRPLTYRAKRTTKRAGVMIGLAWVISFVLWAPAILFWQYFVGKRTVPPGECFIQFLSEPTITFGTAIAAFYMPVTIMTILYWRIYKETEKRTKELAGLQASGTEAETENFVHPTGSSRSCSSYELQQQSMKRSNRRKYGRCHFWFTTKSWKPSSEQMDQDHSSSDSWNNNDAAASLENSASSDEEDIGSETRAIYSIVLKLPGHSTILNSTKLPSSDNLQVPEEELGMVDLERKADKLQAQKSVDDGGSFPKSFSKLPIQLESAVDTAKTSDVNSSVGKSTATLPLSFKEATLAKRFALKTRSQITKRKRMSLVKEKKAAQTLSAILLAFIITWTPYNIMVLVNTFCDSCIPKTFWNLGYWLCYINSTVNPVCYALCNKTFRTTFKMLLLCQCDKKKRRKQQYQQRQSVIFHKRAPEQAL

Cavia porcellus [8] = test: Bronchoprotection in male Duncan Hartley guinea pig bronchoconstriction einthoven model assessed as inhibition of methacholine-induced bronchoconstriction at 100 microg/ml, inhalation after 1.5 hrs by in vivo muscarinic acetylcholine receptor antagonist activity assay; type: functional; design: scale not given: the % may be the effect or the level left
CYP2C19 = CYP2C19 (Homo sapiens, UniProt P33261); test: Inhibition of CYP2C19 (unknown origin) at 600 nM; type: ADME
[9] = Half life in male Sprague-Dawley rat at 0.25 mg/kg, iv; type: ADME, organism-based; design: dose 0.25 mg/kg, route intravenous; conditions: in vivo
Cavia porcellus [10] = test: Bronchoprotection in male Duncan Hartley guinea pig bronchoconstriction einthoven model assessed as inhibition of methacholine-induced bronchoconstriction at 100 microg/ml, inhalation after 24 hrs by in vivo muscarinic antagonist and beta2 agonist activity assay; type: functional; design: scale not given: the % may be the effect or the level left
How it was run: (§1)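 Einthoven bronchoprotection in guinea pigs, read as % bronchoprotection 24 h after inhaled dosing. The TFA salt was used in the initial experiments. For one compound, the edisylate salt was compared with the TFA form. Group sizes were n = 3–8.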

CYP2D6 = CYP2D6 (Homo sapiens, UniProt P10635); test: Inhibition of CYP2D6 (unknown origin) at 600 nM; type: ADME
Cavia porcellus [11] = test: Bronchoprotection in male Duncan Hartley guinea pig bronchoconstriction einthoven model assessed as inhibition of methacholine-induced bronchoconstriction at 100 microg/ml, inhalation after 1.5 hrs by in vivo beta2 adrenergic receptor agonist activity assay; type: functional; design: scale not given: the % may be the effect or the level left
CYP3A4 = CYP3A4 (Homo sapiens, UniProt P08684); test: Inhibition of CYP3A4 (unknown origin) at 600 nM; type: ADME
[12] = target: T1, Muscarinic acetylcholine receptor M3; test: Displacement of [3H]NMS from human muscarinic M3 receptor expressing CHO-K1 cells incubated for 60 mins or 6 hrs by liquid scintillation counting; type: cell-based
Target sequence in this assay (P20309 whole entry): as the sequence (P20309 whole entry, looked up) above

Cavia porcellus [13] = test: Bronchoprotection in male Duncan Hartley guinea pig bronchoconstriction einthoven model assessed as inhibition of methacholine-induced bronchoconstriction at 100 microg/ml, inhalation after 24 hrs by in vivo muscarinic acetylcholine receptor antagonist activity assay; type: functional; design: scale not given: the % may be the effect or the level left; how it was run: as §1
Rattus norvegicus = test: Toxicity in rat assessed as respiratory irritation and systemic exposures up to 333 ug/kg dosed via inhalation during 7-day inhalation study; type: organism-based; conditions: in vivo, 0.333 mg/kg
Liver microsome = test: Drug metabolism in human liver microsomes assessed as metabolites; type: ADME
[14] = Oral bioavailability in male Sprague-Dawley rat at 0.25 mg/kg; type: ADME, organism-based; conditions: in vivo
Cavia porcellus [15] = organism: Cavia porcellus; test: Antagonist activity at muscarinic M3 receptor in guinea pig isolated trachea assessed as smooth muscle relaxation
[16] = Apparent permeability across apical to basolateral side in human Caco2 cells using [14C]mannitol at 10 to 100 uM after 30 mins by HPLC-UV analysis; type: ADME, cell-based; conditions: caco-2, 0.5 h
Cavia porcellus [17] = test: Bronchoprotection in male Duncan Hartley guinea pig bronchoconstriction einthoven model assessed as inhibition of methacholine-induced bronchoconstriction at 100 microg/ml, inhalation after 24 hrs by in vivo beta2 adrenergic receptor agonist activity assay; type: functional; design: scale not given: the % may be the effect or the level left; how it was run: as §1
CYP2C9 = CYP2C9 (Homo sapiens, UniProt P11712); test: Inhibition of CYP2C9 (unknown origin) at 600 nM; type: ADME
Cavia porcellus [18] = test: Bronchoprotection in male Duncan Hartley guinea pig bronchoconstriction einthoven model assessed as inhibition of methacholine-induced bronchoconstriction at 100 microg/ml, inhalation after 1.5 hrs by in vivo muscarinic antagonist and beta2 agonist activity assay; type: functional; design: scale not given: the % may be the effect or the level left
[19] = Half life in human liver microsomes at 3 uM after 30 mins by HPLC-UV analysis; type: ADME
Salmonella typhimurium [20] = test: Genotoxicity in Salmonella typhimurium at 5000 ug/plate by AMES test in absence of metabolic activation; type: toxicity, organism-based; conditions: salmonella enterica subsp. enterica serovar typhimurium
How it was run: (§2)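 Exploratory (non-GLP) Ames assay, tested at up to 5000 μg/plate with and without a metabolic activation system.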

Salmonella typhimurium [21] = test: Genotoxicity in Salmonella typhimurium at 5000 ug/plate by AMES test in presence of metabolic activation; type: toxicity, organism-based; conditions: salmonella enterica subsp. enterica serovar typhimurium; how it was run: as §2
CYP1A2 = target: T2, CYP1A2 (Homo sapiens, UniProt P05177); test: Inhibition of CYP1A2 (unknown origin) at 600 nM; type: ADME
T2 sequence (P05177 whole entry): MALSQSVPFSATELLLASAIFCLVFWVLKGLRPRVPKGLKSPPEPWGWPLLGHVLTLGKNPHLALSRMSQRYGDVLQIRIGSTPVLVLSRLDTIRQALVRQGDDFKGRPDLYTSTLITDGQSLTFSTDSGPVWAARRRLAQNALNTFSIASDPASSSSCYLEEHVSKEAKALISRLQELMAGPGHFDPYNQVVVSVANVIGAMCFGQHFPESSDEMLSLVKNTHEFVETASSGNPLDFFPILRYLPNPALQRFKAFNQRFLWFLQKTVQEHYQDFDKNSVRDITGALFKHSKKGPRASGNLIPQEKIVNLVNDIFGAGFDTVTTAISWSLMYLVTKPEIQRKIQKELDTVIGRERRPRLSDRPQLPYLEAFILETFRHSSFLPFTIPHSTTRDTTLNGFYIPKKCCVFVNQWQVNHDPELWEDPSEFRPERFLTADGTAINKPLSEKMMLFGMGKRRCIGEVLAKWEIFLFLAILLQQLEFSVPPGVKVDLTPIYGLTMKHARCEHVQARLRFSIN

Sequence of CYP3A4 (P08684 whole entry): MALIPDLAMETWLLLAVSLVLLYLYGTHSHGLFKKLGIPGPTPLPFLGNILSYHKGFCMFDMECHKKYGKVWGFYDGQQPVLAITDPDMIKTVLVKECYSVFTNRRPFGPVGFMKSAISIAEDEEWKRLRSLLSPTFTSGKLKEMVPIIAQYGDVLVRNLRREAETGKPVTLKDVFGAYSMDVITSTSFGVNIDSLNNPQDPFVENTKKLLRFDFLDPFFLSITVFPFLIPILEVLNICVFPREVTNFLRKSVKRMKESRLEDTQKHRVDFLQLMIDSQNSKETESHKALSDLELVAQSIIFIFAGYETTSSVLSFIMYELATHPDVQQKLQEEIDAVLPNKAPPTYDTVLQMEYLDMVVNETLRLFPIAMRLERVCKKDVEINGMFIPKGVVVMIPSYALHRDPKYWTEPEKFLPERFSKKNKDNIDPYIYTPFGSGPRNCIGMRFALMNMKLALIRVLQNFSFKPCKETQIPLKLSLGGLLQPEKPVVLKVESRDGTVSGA
Sequence of CYP2C19 (P33261 whole entry): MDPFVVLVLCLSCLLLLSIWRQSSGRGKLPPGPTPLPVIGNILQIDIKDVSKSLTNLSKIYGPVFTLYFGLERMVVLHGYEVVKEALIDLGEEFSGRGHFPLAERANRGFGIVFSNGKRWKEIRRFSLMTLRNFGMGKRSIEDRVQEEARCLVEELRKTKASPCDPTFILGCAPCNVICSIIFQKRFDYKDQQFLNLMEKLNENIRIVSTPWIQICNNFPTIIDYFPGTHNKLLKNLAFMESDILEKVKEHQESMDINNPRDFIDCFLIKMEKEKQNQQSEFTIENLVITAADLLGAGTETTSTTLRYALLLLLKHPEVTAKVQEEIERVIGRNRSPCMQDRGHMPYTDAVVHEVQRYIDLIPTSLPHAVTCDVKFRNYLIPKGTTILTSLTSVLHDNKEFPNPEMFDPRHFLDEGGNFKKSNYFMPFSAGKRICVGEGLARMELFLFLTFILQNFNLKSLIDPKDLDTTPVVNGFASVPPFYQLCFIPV
Sequence of Voltage-gated inwardly rectifying potassium channel KCNH2 (Q12809 whole entry): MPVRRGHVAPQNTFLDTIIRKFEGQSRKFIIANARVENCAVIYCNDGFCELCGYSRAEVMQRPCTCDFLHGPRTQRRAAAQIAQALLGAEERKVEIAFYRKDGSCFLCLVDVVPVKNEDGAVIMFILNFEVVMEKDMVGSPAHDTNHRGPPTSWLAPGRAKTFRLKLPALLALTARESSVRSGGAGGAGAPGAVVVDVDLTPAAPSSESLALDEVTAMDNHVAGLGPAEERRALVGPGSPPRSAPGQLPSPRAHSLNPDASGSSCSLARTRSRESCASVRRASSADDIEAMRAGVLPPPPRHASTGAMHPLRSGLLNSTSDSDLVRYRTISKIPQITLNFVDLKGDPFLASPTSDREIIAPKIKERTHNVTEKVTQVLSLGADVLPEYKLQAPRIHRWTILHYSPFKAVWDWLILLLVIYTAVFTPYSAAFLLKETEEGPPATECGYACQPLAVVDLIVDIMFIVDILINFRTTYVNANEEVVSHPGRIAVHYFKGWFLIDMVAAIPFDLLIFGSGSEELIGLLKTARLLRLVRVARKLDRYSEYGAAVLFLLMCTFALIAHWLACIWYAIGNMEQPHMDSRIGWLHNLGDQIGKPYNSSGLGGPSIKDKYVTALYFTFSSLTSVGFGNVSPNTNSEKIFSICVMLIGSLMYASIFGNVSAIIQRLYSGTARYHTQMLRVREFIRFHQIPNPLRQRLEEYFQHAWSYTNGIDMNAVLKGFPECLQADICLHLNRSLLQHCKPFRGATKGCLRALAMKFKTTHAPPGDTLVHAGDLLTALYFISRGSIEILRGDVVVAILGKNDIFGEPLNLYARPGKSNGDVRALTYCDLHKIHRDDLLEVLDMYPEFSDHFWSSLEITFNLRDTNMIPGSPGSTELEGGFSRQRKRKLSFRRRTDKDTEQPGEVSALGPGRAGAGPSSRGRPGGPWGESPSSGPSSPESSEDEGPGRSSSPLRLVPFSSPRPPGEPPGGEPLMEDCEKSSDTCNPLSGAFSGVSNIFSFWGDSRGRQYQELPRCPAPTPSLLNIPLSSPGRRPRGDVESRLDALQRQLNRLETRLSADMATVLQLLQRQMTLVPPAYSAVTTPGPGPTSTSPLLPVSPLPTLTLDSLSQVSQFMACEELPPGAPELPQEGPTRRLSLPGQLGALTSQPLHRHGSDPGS
Sequence of CYP2D6 (P10635 whole entry): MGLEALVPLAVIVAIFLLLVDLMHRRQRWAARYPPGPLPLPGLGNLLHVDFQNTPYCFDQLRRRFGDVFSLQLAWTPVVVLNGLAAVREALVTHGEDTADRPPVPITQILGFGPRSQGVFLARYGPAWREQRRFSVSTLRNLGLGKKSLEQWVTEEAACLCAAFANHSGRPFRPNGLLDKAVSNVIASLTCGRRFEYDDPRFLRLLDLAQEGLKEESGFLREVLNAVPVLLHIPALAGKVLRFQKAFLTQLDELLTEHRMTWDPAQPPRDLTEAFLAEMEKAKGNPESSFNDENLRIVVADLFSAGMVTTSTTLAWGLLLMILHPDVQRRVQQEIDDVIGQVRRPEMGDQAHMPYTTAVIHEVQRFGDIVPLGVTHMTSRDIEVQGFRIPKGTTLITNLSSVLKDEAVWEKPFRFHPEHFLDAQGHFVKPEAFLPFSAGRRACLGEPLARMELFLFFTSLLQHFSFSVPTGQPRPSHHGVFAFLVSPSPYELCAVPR
Sequence of CYP2C9 (P11712 whole entry): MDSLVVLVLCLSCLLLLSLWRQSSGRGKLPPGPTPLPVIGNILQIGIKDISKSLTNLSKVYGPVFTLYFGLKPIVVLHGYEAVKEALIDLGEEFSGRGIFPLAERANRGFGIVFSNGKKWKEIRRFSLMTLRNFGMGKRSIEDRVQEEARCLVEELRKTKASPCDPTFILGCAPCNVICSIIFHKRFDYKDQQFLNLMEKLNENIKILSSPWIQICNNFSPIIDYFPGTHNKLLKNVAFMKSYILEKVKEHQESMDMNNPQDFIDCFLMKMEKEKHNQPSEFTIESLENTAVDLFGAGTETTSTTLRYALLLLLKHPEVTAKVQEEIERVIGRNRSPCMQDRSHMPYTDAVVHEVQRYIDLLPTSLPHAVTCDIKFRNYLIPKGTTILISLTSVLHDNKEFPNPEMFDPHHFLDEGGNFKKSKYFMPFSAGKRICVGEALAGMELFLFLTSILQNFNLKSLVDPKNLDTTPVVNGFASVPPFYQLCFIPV

SMILES: COc1cc(NC(=O)CCN2CCC(OC(=O)Nc3ccccc3-c3ccccc3)CC2)c(Cl)cc1CNC[C@H](O)c1ccc(O)c2[nH]c(=O)ccc12 [BATEFENTEROL]
- clearance [1]: 75.3 mL/min/kg
- inhibition (INH) [2]: Not Active
- EC50 (Cavia porcellus [3]): 25 nM
- inhibition (INH) (Cavia porcellus [4]): 4%
- Vd [5]: 0.32 L/kg
- EC50 (Cavia porcellus [6]): 10 nM
- T1/2 [7]: 3 min
- Activity (Cavia porcellus [8]): 75%
- inhibition at 0.6 µM (CYP2C19): < 20%
- half-life [9]: 10.8 min
- Activity (Cavia porcellus [10]): 77%
- inhibition at 0.6 µM (CYP2D6): < 20%
- Activity (Cavia porcellus [11]): 73%
- inhibition at 0.6 µM (CYP3A4): < 20%
- Ki [12]: 2 nM
- Activity (Cavia porcellus [13]): 48%
- Activity (Rattus norvegicus): Non-toxic
- Drug metabolism (Liver microsome): metabolite_notdetected
- bioavailability [14]: < 0.45%
- EC50 (Cavia porcellus [15]): 50 nM
- Papp [16]: < 0.4 ×10⁻⁶ cm/s
- Activity (Cavia porcellus [17]): 47%
- inhibition at 0.6 µM (CYP2C9): < 20%
- Activity (Cavia porcellus [18]): 92%
- half-life at 3 µM [19]: 11.3 min
- Activity (Salmonella typhimurium [20]): Non-toxic
- Activity (Salmonella typhimurium [21]): Non-toxic
- inhibition at 0.6 µM (CYP1A2): 25%
